Published values pooled from the literature.
KIT autoinhibited: Mast/stem cell growth factor receptor Kit, autoinhibited (KIT, Homo sapiens, UniProt P10721)
KIT A829P: Mast/stem cell growth factor receptor Kit (KIT, Homo sapiens, UniProt P10721, A829P)
KIT L576P: Mast/stem cell growth factor receptor Kit (KIT, Homo sapiens, UniProt P10721, L576P)
KIT T670I/V559D: Mast/stem cell growth factor receptor Kit (KIT, Homo sapiens, UniProt P10721, T670I/V559D)
KIT: Mast/stem cell growth factor receptor Kit (KIT, Homo sapiens, UniProt P10721)
KIT D816H: Mast/stem cell growth factor receptor Kit (KIT, Homo sapiens, UniProt P10721, D816H)
KIT V559D: Mast/stem cell growth factor receptor Kit (KIT, Homo sapiens, UniProt P10721, V559D)

SMILES | target | assay | conditions | remaining binding [%]
CN(C)c1ncc(F)c(-c2cnn3ncccc23)n1 | KIT autoinhibited | binding | 1 µM | 73
O=C(c1ccc(Nc2nccc(-c3cc4ccccc4s3)n2)cc1)N1CCC(N2CCCC2)CC1 | KIT A829P | binding, competition with immobilised ligand | 1 µM | 31
C[C@@H]1CCN(c2nccc(-c3cnn4ncccc34)n2)C1 | KIT L576P | binding | 1 µM | 100
N#Cc1ccccc1CSc1nnc2c(n1)[nH]c1ccccc12 | KIT T670I/V559D | binding, competition with immobilised ligand | 10 µM | 100
CCS(=O)(=O)c1cc2cc(C[C@](O)(CC(C)(C)c3ccc(F)cc3C(N)=O)C(F)(F)F)[nH]c2cn1 | KIT L576P | cell-free assay, competition with immobilised ligand | 1 µM | 83
C=CC(=O)N1CCC(C(=O)NCC(=O)N2CCN(c3nc(-c4cnc(N)nc4C(F)F)nc(N4CCOCC4)n3)CC2)CC1 | KIT | binding, competition with immobilised ligand | 1 µM | 93
O=C(Nc1c[nH]nc1C(=O)NC1CCNCC1)c1cc(F)cc(F)c1 | KIT D816H | binding, competition with immobilised ligand | 1 µM | 100
CNC(=O)[C@@H]1CC[C@@H](n2c(-c3ccc4cnccc4c3)nc3ccc(C(=O)NCc4cccc(C(N)=O)c4)cc32)C1 | KIT L576P | binding, competition with immobilised ligand | 1 µM | 99
Cc1c[nH]c2nccc(Oc3c(F)cc(Nc4cc(Cl)nc(N)n4)cc3F)c12 | KIT autoinhibited | cell-free assay, competition with immobilised ligand | 0.1 µM | 77
CN(C)c1nccc(-c2cnc3ncccn23)n1 | KIT T670I/V559D | binding | 1 µM | 92
COc1ccc2c(c1)O[C@@H](c1ccc(OC)c(OC)c1)C[C@H]2NC(=O)C1(c2ccc3c(c2)OC(F)(F)O3)CC1 | KIT A829P | cell-free assay, competition with immobilised ligand | 1 µM | 75
CN(C)c1nccc(-c2cnn3ncccc23)n1 | KIT autoinhibited | binding | 1 µM | 88
O=c1nc(-c2ccccn2)sc2ccccc12 | KIT D816H | binding, competition with immobilised ligand | 1 µM | 92
c1cncc(-c2cccc(Nc3nccc(NC4CCCCC4)n3)c2)c1 | Mast/stem cell growth factor receptor Kit (KIT, Homo sapiens, UniProt P10721, D816V) | binding, competition with immobilised ligand | 10 µM | 0.75
CN1CCN(c2ccc(Nc3nccc(-c4ccccc4)n3)cc2C(F)(F)F)CC1 | KIT V559D | binding | 10 µM | 0.05
O=C(O)[C@H]1[C@H](Cn2nnc3ccccc3c2=O)CC[C@@H]1C(=O)c1ccc(OCCC2CCOCC2)cc1 | KIT L576P | cell-free assay, competition with immobilised ligand | 1 µM | 96
CN(c1nccc(-c2cnn3ncccc23)n1)C1CC1 | KIT | binding | 1 µM | 89
O=C(NCCCN1CCOCC1)c1ccc(Nc2ncc(Cl)c(-c3ccc(Cl)s3)n2)cc1 | KIT V559D | binding, competition with immobilised ligand | 1 µM | 0.05
Cc1cnn2ncc(-c3ccnc(N(C)C)n3)c2c1 | KIT autoinhibited | binding | 1 µM | 95
Nc1ncc2c(n1)-c1c([nH]c3ccc(C#CC4CC4)cc13)CCCC2 | Mast/stem cell growth factor receptor Kit (KIT, Homo sapiens, UniProt P10721, V559D/V654A) | binding, competition with immobilised ligand | 1 µM | 100
CCOCCn1cc(C(=O)Nc2ccc(-n3nc(-c4cccnc4)cc3C(F)(F)F)cn2)ccc1=O | KIT | cell-free assay, competition with immobilised ligand | 1 µM | 100
F[C@@H]1CCN(c2nccc(-c3cnn4ncccc34)n2)C1 | KIT A829P | binding | 1 µM | 74
CS(=O)(=O)N1CCCC(NC(=O)[C@H](CCC2CCCCC2)NC(=O)c2ccc(CNc3ncnc4c3nnn4-c3ccccc3)cc2)C1 (stereo partly drawn) | KIT T670I/V559D | cell-free assay, competition with immobilised ligand | 0.1 µM | 100
O=C(c1ccc(Nc2ncc(Cl)c(-c3ccc(Cl)s3)n2)cc1)N1CCC(N2CCCC2)CC1 | KIT A829P | binding, competition with immobilised ligand | 1 µM | 4.3
